Experimental data taken from ChEMBL document CHEMBL1130118, “A novel radioiodination reagent for protein radiopharmaceuticals with L-lysine as a plasma-stable metabolizable linkage to liberate m-iodohippuric acid after lysosomal proteolysis” (J Med Chem, 1997).

Tests used:
Type in all cases: ADME, organism-based
Mus musculus [1] = test: The biodistribution time for compound radioactivity after concomitant administration of [131 I ]L-HML-NGA and compound in mice. It is expressed as percent injected dose per gram of blood tissue after 3 hours; details: in vivo
In short: (§1)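 Six-week-old male ddY mice received an intravenous injection of a 1:1 mix of the 131I- and 125I-labelled galactosyl-neoglycoalbumin conjugates, each diluted to 90 µg/mL protein in 0.1 M PBS pH 6.0, at 9 µg radioiodinated NGA per mouse. Groups of five were killed at 5, 15 and 30 min, 1 and 3 h. Organs were excised, weighed and well-counted, giving %ID/organ (blood %ID/g) as mean (SD).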

Mus musculus [2] = test: The biodistribution time for compound radioactivity after concomitant administration of [131 I ]L-HML-NGA and compound in mice. It is expressed as percent injected dose per neck after 30 minutes; details: in vivo, 0.5 h; in short: as §1
Mus musculus [3] = test: The biodistribution time for compound radioactivity after concomitant administration of [131 I ]L-HML-NGA and compound in mice. It is expressed as percent injected dose per intestine after 1 hour; details: in vivo; in short: as §1
Mus musculus [4] = test: The biodistribution time for compound radioactivity after concomitant administration of [131 I ]L-HML-NGA and compound in mice. It is expressed as percent injected dose per stomach after 5 minutes; details: in vivo; in short: as §1
Mus musculus [5] = test: The biodistribution time for compound radioactivity after concomitant administration of [131 I ]L-HML-NGA and [compound in mice. It is expressed as percent injected dose per stomach after 1 hour; details: in vivo; in short: as §1
Mus musculus [6] = test: The biodistribution time for compound radioactivity after concomitant administration of [131 I ]L-HML-NGA and compound in mice. It is expressed as percent injected dose per intestine after 3 hours; details: in vivo; in short: as §1
Mus musculus [7] = test: The biodistribution time for compound radioactivity after concomitant administration of [131 I ]L-HML-NGA and compound in mice. It is expressed as percent injected dose per liver after 1 hour; details: in vivo; in short: as §1
Mus musculus [8] = test: The biodistribution time for compound radioactivity after concomitant administration of [131 I ]L-HML-NGA and compound in mice. It is expressed as percent injected dose per gram of blood tissue after 30 minutes; details: in vivo, 0.5 h; in short: as §1
Mus musculus [9] = test: The biodistribution time for compound radioactivity after concomitant administration of [131 I ]L-HML-NGA and compound in mice. It is expressed as percent injected dose per gram of blood tissue after 1 hour; details: in vivo; in short: as §1
Mus musculus [10] = test: The biodistribution time for compound radioactivity after concomitant administration of [[131 I ]L-HML-NGA and compound in mice. It is expressed as percent injected dose per kidney after 3 hours; details: in vivo; in short: as §1
Homo sapiens [11] = species on record: Homo sapiens; test: The percent protein-bound radioactivity in NGAfractions following incubation of radioiodinated compound in human serum after 24 hours
In short: (§2)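 Conjugates were diluted to 0.5 mg/mL in 0.1 M PBS pH 6.0, and 20 µL was added to 230 µL of freshly prepared human serum. Samples were incubated at 37 °C and taken at 1, 3, 6 or 24 h. Protein-bound fraction (Rf 0) was separated from small metabolites (Rf 0.6-0.9) by paper chromatography in methanol-water 4:1. Protein-bound radioactivity was divided by the initial radiochemical purity. Values are mean (SD).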

Mus musculus [12] = test: The biodistribution time for compound radioactivity after concomitant administration of [131 I ]L-HML-NGA and compound in mice. It is expressed as percent injected dose per neck after 1 hour; details: in vivo; in short: as §1
[13] = Cumulative radioactivity exerted by compound in the feces at 24 hour postinjection of [131 I ]L-HML-NGA and compound.; details: in vivo
In short: (§3)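 Mice received one i.v. co-injection of the dual-isotope NGA mixture, 9 µg of each radioiodinated protein, and were housed in metabolic cages for 24 h. Cumulative urine and feces were collected and counted. Values are % injected dose, mean (SD) of five animals, with a Student's paired t-test between the two co-administered conjugates.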

Mus musculus [14] = test: The biodistribution time for compound radioactivity after concomitant administration of [131 I ]L-HML-NGA and compound in mice. It is expressed as percent injected dose per neck after 5 minutes; details: in vivo; in short: as §1
Mus musculus [15] = test: The biodistribution time for compound radioactivity after concomitant administration of [131 I ]L-HML-NGA and compound in mice. It is expressed as percent injected dose per stomach after 3 hours; details: in vivo; in short: as §1
Mus musculus [16] = test: The biodistribution time for compound radioactivity after concomitant administration of [131 I ]L-HML-NGA and compound in mice. It is expressed as percent injected dose per intestine after 30 minutes; details: in vivo, 0.5 h; in short: as §1
Homo sapiens [17] = species on record: Homo sapiens; test: The percent protein-bound radioactivity in NGAfractions following incubation of radioiodinated compound in human serum after 3 hours; in short: as §2
Mus musculus [18] = test: The biodistribution time for compound radioactivity after concomitant administration of [[131 I ]L-HML-NGA and compound in mice. It is expressed as percent injected dose per kidney after 5 minutes; details: in vivo; in short: as §1
Mus musculus [19] = test: The biodistribution time for compound radioactivity after concomitant administration of [131 I ]L-HML-NGA and compound in mice. It is expressed as percent injected dose per liver after 30 minutes; details: in vivo, 0.5 h; in short: as §1
Mus musculus [20] = test: The biodistribution time for compound radioactivity after concomitant administration of [[131 I ]L-HML-NGA and compound in mice. It is expressed as percent injected dose per kidney after 30 minutes; details: in vivo, 0.5 h; in short: as §1
Mus musculus [21] = test: The biodistribution time for compound radioactivity after concomitant administration of [131 I ]L-HML-NGA and compound in mice. It is expressed as percent injected dose per gram of blood tissue after 5 minutes; details: in vivo; in short: as §1
Homo sapiens [22] = species on record: Homo sapiens; test: The percent protein-bound radioactivity in NGAfractions following incubation of radioiodinated compound in human serum after 6 hours; details: in vitro; in short: as §2
Mus musculus [23] = test: The biodistribution time for compound radioactivity after concomitant administration of [131 I ]L-HML-NGA and compound in mice. It is expressed as percent injected dose per intestine after 5 minutes; details: in vivo; in short: as §1
Mus musculus [24] = test: The biodistribution time for compound radioactivity after concomitant administration of [131 I ]L-HML-NGA and compound in mice. It is expressed as percent injected dose per gram of blood tissue after 15 minutes; details: in vivo, 0.25 h; in short: as §1
Mus musculus [25] = test: The biodistribution time for compound radioactivity after concomitant administration of [131 I ]L-HML-NGA and compound in mice. It is expressed as percent injected dose per intestine after 15 minutes; details: in vivo, 0.25 h; in short: as §1
Mus musculus [26] = test: The biodistribution time for compound radioactivity after concomitant administration of [131 I ]L-HML-NGA and compound in mice. It is expressed as percent injected dose per liver after 15 minutes; details: in vivo, 0.25 h; in short: as §1
Mus musculus [27] = test: The biodistribution time for compound radioactivity after concomitant administration of [131 I ]L-HML-NGA and compound in mice. It is expressed as percent injected dose per liver after 3 hours; details: in vivo; in short: as §1
Mus musculus [28] = test: The biodistribution time for compound radioactivity after concomitant administration of [131 I ]L-HML-NGA and compound in mice. It is expressed as percent injected dose per liver after 5 minutes; details: in vivo; in short: as §1
Mus musculus [29] = test: The biodistribution time for compound radioactivity after concomitant administration of [[131 I ]L-HML-NGA and compound in mice. It is expressed as percent injected dose per kidney after 15 minutes; details: in vivo, 0.25 h; in short: as §1
Mus musculus [30] = test: The biodistribution time for compound radioactivity after concomitant administration of [131 I ]L-HML-NGA and compound in mice. It is expressed as percent injected dose per stomach after 30 minutes; details: in vivo, 0.5 h; in short: as §1
[31] = Cumulative radioactivity exerted by compound in the urine at 24 hour postinjection of [131 I ]L-HML-NGA and compound; details: in vivo; in short: as §3
Homo sapiens [32] = species on record: Homo sapiens; test: The percent protein-bound radioactivity in NGAfractions following incubation of radioiodinated compound in human serum after 1 hour; in short: as §2
Mus musculus [33] = test: The biodistribution time for compound radioactivity after concomitant administration of [131 I ]L-HML-NGA and compound in mice. It is expressed as percent injected dose per neck after 15 minutes; details: in vivo, 0.25 h; in short: as §1
Mus musculus [34] = test: The biodistribution time for compound radioactivity after concomitant administration of [[131 I ]L-HML-NGA and compound in mice. It is expressed as percent injected dose per kidney after 1 hour; details: in vivo; in short: as §1
Mus musculus [35] = test: The biodistribution time for compound radioactivity after concomitant administration of [131 I ]L-HML-NGA and compound in mice. It is expressed as percent injected dose per stomach after 15 minutes; details: in vivo, 0.25 h; in short: as §1
Mus musculus [36] = test: The biodistribution time for compound radioactivity after concomitant administration of [131 I ]L-HML-NGA and compound in mice. It is expressed as percent injected dose per neck after 3 hours; details: in vivo; in short: as §1

Q: With `N[C@@H](CS)C(=O)SC1CC(=O)N(CCCCCNC(=O)CNC(=O)c2cccc([125I])c2)C1=O` (stereo partly specified) as the compound, how does the Radioactivity (Mus musculus [1]) read?
A: Its Radioactivity is 0.23%.

Q: What about the Radioactivity (Mus musculus [2]) of the same compound?
A: The Radioactivity was 0.07%.

Q: What about the Radioactivity (Mus musculus [3]) of the same compound?
A: The Radioactivity was 55.62%.

Q: And the Radioactivity (Mus musculus [4])?
A: The Radioactivity was 0.24%.

Q: What about the Radioactivity (Mus musculus [5]) of the same compound?
A: Its Radioactivity is 0.61%.

Q: What about the Radioactivity (Mus musculus [6]) of the same compound?
A: The Radioactivity was 59.36%.

Q: And the Radioactivity (Mus musculus [7])?
A: Its Radioactivity is 10.12%.

Q: And the Radioactivity (Mus musculus [8])?
A: The Radioactivity was 0.64%.

Q: And the Radioactivity (Mus musculus [9])?
A: The Radioactivity was 0.32%.

Q: And the Radioactivity (Mus musculus [10])?
A: The Radioactivity was 0.38%.

Q: What about the Radioactivity (Homo sapiens [11]) of the same compound?
A: The Radioactivity was 97.26%.

Q: What about the Radioactivity (Mus musculus [12]) of the same compound?
A: The Radioactivity was 0.04%.

Q: What about the Radioactivity [13] of the same compound?
A: The Radioactivity was 58.83%.

Q: And the Radioactivity (Mus musculus [14])?
A: Its Radioactivity is 0.06%.

Q: What about the Radioactivity (Mus musculus [15]) of the same compound?
A: The Radioactivity was 1.48%.

Q: And the Radioactivity (Mus musculus [16])?
A: The Radioactivity was 33.84%.

Q: And the Radioactivity (Homo sapiens [17])?
A: Its Radioactivity is 99.12%.

Q: What about the Radioactivity (Mus musculus [18]) of the same compound?
A: Its Radioactivity is 0.8%.

Q: What about the Radioactivity (Mus musculus [19]) of the same compound?
A: Its Radioactivity is 34.19%.

Q: What about the Radioactivity (Mus musculus [20]) of the same compound?
A: The Radioactivity was 1.72%.

Q: And the Radioactivity (Mus musculus [21])?
A: Its Radioactivity is 0.76%.

Q: What about the Radioactivity (Homo sapiens [22]) of the same compound?
A: The Radioactivity was 98.56%.

Q: And the Radioactivity (Mus musculus [23])?
A: Its Radioactivity is 0.71%.

Q: What about the Radioactivity (Mus musculus [24]) of the same compound?
A: Its Radioactivity is 0.68%.

Q: And the Radioactivity (Mus musculus [25])?
A: The Radioactivity was 7.17%.

Q: What about the Radioactivity (Mus musculus [26]) of the same compound?
A: Its Radioactivity is 77.12%.

Q: What about the Radioactivity (Mus musculus [27]) of the same compound?
A: Its Radioactivity is 5.72%.

Q: And the Radioactivity (Mus musculus [28])?
A: Its Radioactivity is 93.75%.

Q: What about the Radioactivity (Mus musculus [29]) of the same compound?
A: The Radioactivity was 1.62%.

Q: What about the Radioactivity (Mus musculus [30]) of the same compound?
A: The Radioactivity was 0.54%.

Q: And the Radioactivity [31]?
A: Its Radioactivity is 25.5%.

Q: What about the Radioactivity (Homo sapiens [32]) of the same compound?
A: Its Radioactivity is 100.07%.

Q: And the Radioactivity (Mus musculus [33])?
A: Its Radioactivity is 0.06%.

Q: What about the Radioactivity (Mus musculus [34]) of the same compound?
A: Its Radioactivity is 0.77%.

Q: What about the Radioactivity (Mus musculus [35]) of the same compound?
A: The Radioactivity was 0.46%.

Q: And the Radioactivity (Mus musculus [36])?
A: The Radioactivity was 0.04%.
